# Measured values reported in ChEMBL document CHEMBL1158464, “Structure-activity relationships and cancer-cell selective toxicity of novel inhibitors of glioma-associated oncogene homologue 1 (Gli1) mediated transcription” (J Med Chem, 2009).
# Calls of active or inactive are those of the source. No cut-off for these calls is given here.
# Tested on: Raji
# Assay: Cytotoxicity against human Raji cells at 40 uM/well after 68 hrs by alamar blue assay
# Type: functional, cell-based
# Conditions: not given
# Summary of the method: (§1)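 Cells plated in appropriate medium 24 h before compound. A 10 mM DMSO stock was diluted in EMEM to 160 µM (4×) and added in triplicate to a final 40 µM. Incubated 68 h at 37 °C, then Alamar Blue for 4 h at 37 °C. Fluorescence read at ex 510/em 590 nm. Viability taken relative to DMSO control wells.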
row,Structure (SMILES),Activity
1,C[C@H](CNC(=O)NCCc1ccc(O)cc1)c1cccc(C(=O)c2ccccc2)c1,Active
2,C[C@H](C(=O)N(CCc1ccc(O)cc1)CCc1ccc(O)cc1)c1cccc(C(=O)c2ccccc2)c1,Active
3,COc1cc(CCNC(=O)[C@@H](C)c2cccc(C(=O)c3ccccc3)c2)ccc1O,Active

# Tested on: not listed separately
# Assay: Stability in mouse C3H10T1/2 cells assessed as compound degradation at 40 uM after 24 hrs by LCMS analysis
# Type: ADME, cell-based
# Conditions: c3h 10t1/2, 24 h
row,Structure (SMILES),Stability
1,C[C@H](C(=O)N(CCc1ccc(O)cc1)CCc1ccc(O)cc1)c1cccc(C(=O)c2ccccc2)c1,Stable

# Tested on: Daoy
# Assay: Cytotoxicity against human DaOY cells at 40 uM/well after 68 hrs by alamar blue assay
# Type: functional, cell-based
# Conditions: not given
# Summary of the method: as §1
row,Structure (SMILES),Activity
1,C[C@H](CNC(=O)NCCc1ccc(O)cc1)c1cccc(C(=O)c2ccccc2)c1,Active
2,C[C@H](C(=O)N(CCc1ccc(O)cc1)CCc1ccc(O)cc1)c1cccc(C(=O)c2ccccc2)c1,Active
3,COc1cc(CCNC(=O)[C@@H](C)c2cccc(C(=O)c3ccccc3)c2)ccc1O,Active

# Molecular target: T1, Zinc finger protein GLI1 (Homo sapiens) (UniProt P08151)
# T1 sequence (whole entry): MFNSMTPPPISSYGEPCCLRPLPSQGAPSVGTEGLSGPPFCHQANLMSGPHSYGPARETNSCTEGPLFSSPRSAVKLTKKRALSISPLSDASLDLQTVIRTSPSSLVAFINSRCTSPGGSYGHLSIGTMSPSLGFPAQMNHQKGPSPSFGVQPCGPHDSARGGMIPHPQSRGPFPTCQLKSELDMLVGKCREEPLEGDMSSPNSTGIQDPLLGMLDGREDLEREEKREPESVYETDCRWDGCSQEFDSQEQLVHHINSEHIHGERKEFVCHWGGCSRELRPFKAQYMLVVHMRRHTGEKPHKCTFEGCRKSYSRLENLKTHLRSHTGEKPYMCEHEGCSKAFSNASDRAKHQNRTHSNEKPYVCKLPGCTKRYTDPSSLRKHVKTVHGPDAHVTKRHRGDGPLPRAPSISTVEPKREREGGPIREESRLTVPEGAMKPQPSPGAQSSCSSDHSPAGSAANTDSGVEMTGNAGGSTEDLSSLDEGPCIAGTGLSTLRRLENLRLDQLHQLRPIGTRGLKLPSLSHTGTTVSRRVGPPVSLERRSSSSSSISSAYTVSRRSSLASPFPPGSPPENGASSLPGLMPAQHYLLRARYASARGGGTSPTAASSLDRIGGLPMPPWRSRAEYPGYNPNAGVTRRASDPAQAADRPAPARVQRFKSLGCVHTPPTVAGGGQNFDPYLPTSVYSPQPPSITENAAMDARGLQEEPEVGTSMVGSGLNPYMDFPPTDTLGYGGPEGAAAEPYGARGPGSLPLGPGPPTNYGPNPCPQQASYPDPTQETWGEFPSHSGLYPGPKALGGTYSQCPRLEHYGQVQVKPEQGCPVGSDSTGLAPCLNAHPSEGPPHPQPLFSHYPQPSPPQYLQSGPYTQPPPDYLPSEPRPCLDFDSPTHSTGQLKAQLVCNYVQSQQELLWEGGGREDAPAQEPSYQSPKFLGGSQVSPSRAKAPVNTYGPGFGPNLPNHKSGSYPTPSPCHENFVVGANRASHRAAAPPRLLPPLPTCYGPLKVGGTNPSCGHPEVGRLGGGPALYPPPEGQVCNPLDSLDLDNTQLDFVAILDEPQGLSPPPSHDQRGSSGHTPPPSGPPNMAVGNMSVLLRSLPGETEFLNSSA
# Assay: Inhibition of exogenously transfected human Gli1-mediated transcriptional activity in mouse C3H10T1/2 cells at 40 uM after 24 hrs by luciferase reporter gene assay
# Type: cell-based
# Conditions: C3H 10T1/2
# Summary of the method: (§2)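 They were replated 18 h later, given compound or DMSO 6 h after plating, and exposed for 24 h at 37 °C, 5% CO2. Lysate was read by dual luciferase as firefly/Renilla, triplicate, DMSO = 0%. IC50 came from curve fitting.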
row,Structure (SMILES),inhibition
1,C[C@H](CNC(=O)NCCc1ccc(O)cc1)c1cccc(C(=O)c2ccccc2)c1,Active
2,C[C@H](C(=O)N(CCc1ccc(O)cc1)CCc1ccc(O)cc1)c1cccc(C(=O)c2ccccc2)c1,Active
3,COc1cc(CCNC(=O)[C@@H](C)c2cccc(C(=O)c3ccccc3)c2)ccc1O,Active

# Tested on: HepG2
# Assay: Cytotoxicity against human HepG2 cells at 40 uM/well after 68 hrs by alamar blue assay
# Type: functional, cell-based
# Conditions: not given
# Summary of the method: as §1
row,Structure (SMILES),Activity
1,C[C@H](CNC(=O)NCCc1ccc(O)cc1)c1cccc(C(=O)c2ccccc2)c1,inactive
2,C[C@H](C(=O)N(CCc1ccc(O)cc1)CCc1ccc(O)cc1)c1cccc(C(=O)c2ccccc2)c1,inactive
3,COc1cc(CCNC(=O)[C@@H](C)c2cccc(C(=O)c3ccccc3)c2)ccc1O,inactive

# Tested on: DU-145
# Assay: Cytotoxicity against human DU145 cells at 40 uM/well after 68 hrs by alamar blue assay
# Type: functional, cell-based
# Conditions: not given
# Summary of the method: as §1
row,Structure (SMILES),Activity
1,C[C@H](CNC(=O)NCCc1ccc(O)cc1)c1cccc(C(=O)c2ccccc2)c1,Active
2,C[C@H](C(=O)N(CCc1ccc(O)cc1)CCc1ccc(O)cc1)c1cccc(C(=O)c2ccccc2)c1,Active
3,COc1cc(CCNC(=O)[C@@H](C)c2cccc(C(=O)c3ccccc3)c2)ccc1O,Active

# Tested on: SJRH30
# Assay: Cytotoxicity against human Rh30 cells at 40 uM/well after 68 hrs by alamar blue assay
# Type: functional, cell-based
# Conditions: not given
# Summary of the method: as §1
row,Structure (SMILES),Activity
1,C[C@H](CNC(=O)NCCc1ccc(O)cc1)c1cccc(C(=O)c2ccccc2)c1,Active
2,C[C@H](C(=O)N(CCc1ccc(O)cc1)CCc1ccc(O)cc1)c1cccc(C(=O)c2ccccc2)c1,Active
3,COc1cc(CCNC(=O)[C@@H](C)c2cccc(C(=O)c3ccccc3)c2)ccc1O,Active

# Tested on: MDA-MB-231
# Assay: Cytotoxicity against human MDA-MB-231 cells at 40 uM/well after 68 hrs by alamar blue assay
# Type: functional, cell-based
# Conditions: not given
# Summary of the method: as §1
row,Structure (SMILES),Activity
1,C[C@H](CNC(=O)NCCc1ccc(O)cc1)c1cccc(C(=O)c2ccccc2)c1,Active
2,C[C@H](C(=O)N(CCc1ccc(O)cc1)CCc1ccc(O)cc1)c1cccc(C(=O)c2ccccc2)c1,Active
3,COc1cc(CCNC(=O)[C@@H](C)c2cccc(C(=O)c3ccccc3)c2)ccc1O,Active

# Tested on: LN-229
# Assay: Cytotoxicity against human LN229 cells at 40 uM/well after 68 hrs by alamar blue assay
# Type: functional, cell-based
# Conditions: not given
# Summary of the method: as §1
row,Structure (SMILES),Activity
1,C[C@H](CNC(=O)NCCc1ccc(O)cc1)c1cccc(C(=O)c2ccccc2)c1,inactive
2,C[C@H](C(=O)N(CCc1ccc(O)cc1)CCc1ccc(O)cc1)c1cccc(C(=O)c2ccccc2)c1,inactive
3,COc1cc(CCNC(=O)[C@@H](C)c2cccc(C(=O)c3ccccc3)c2)ccc1O,inactive

# Molecular target: T1, Zinc finger protein GLI1 (Homo sapiens)
# Assay: Inhibition of exogenously transfected human Gli1-mediated transcriptional activity in mouse C3H10T1/2 cells at 20 uM after 24 hrs by luciferase reporter gene assay
# Type: cell-based
# Conditions: C3H 10T1/2
# Summary of the method: as §2
row,Structure (SMILES),inhibition
1,C[C@H](CNC(=O)NCCc1ccc(O)cc1)c1cccc(C(=O)c2ccccc2)c1,Active
2,C[C@H](C(=O)N(CCc1ccc(O)cc1)CCc1ccc(O)cc1)c1cccc(C(=O)c2ccccc2)c1,Active
3,COc1cc(CCNC(=O)[C@@H](C)c2cccc(C(=O)c3ccccc3)c2)ccc1O,Active

# Tested on: BJ
# Assay: Cytotoxicity against human TERT-immortalized human BJ cells at 40 uM/well after 68 hrs by alamar blue assay
# Type: cell-based
# Conditions: not given
# Summary of the method: as §1
row,Structure (SMILES),Activity
1,C[C@H](CNC(=O)NCCc1ccc(O)cc1)c1cccc(C(=O)c2ccccc2)c1,Toxic
2,C[C@H](C(=O)N(CCc1ccc(O)cc1)CCc1ccc(O)cc1)c1cccc(C(=O)c2ccccc2)c1,Non-toxic
3,COc1cc(CCNC(=O)[C@@H](C)c2cccc(C(=O)c3ccccc3)c2)ccc1O,Non-toxic

# Molecular target: Zinc finger protein GLI2 (Homo sapiens, UniProt P10070)
# Sequence (P10070 whole entry, looked up): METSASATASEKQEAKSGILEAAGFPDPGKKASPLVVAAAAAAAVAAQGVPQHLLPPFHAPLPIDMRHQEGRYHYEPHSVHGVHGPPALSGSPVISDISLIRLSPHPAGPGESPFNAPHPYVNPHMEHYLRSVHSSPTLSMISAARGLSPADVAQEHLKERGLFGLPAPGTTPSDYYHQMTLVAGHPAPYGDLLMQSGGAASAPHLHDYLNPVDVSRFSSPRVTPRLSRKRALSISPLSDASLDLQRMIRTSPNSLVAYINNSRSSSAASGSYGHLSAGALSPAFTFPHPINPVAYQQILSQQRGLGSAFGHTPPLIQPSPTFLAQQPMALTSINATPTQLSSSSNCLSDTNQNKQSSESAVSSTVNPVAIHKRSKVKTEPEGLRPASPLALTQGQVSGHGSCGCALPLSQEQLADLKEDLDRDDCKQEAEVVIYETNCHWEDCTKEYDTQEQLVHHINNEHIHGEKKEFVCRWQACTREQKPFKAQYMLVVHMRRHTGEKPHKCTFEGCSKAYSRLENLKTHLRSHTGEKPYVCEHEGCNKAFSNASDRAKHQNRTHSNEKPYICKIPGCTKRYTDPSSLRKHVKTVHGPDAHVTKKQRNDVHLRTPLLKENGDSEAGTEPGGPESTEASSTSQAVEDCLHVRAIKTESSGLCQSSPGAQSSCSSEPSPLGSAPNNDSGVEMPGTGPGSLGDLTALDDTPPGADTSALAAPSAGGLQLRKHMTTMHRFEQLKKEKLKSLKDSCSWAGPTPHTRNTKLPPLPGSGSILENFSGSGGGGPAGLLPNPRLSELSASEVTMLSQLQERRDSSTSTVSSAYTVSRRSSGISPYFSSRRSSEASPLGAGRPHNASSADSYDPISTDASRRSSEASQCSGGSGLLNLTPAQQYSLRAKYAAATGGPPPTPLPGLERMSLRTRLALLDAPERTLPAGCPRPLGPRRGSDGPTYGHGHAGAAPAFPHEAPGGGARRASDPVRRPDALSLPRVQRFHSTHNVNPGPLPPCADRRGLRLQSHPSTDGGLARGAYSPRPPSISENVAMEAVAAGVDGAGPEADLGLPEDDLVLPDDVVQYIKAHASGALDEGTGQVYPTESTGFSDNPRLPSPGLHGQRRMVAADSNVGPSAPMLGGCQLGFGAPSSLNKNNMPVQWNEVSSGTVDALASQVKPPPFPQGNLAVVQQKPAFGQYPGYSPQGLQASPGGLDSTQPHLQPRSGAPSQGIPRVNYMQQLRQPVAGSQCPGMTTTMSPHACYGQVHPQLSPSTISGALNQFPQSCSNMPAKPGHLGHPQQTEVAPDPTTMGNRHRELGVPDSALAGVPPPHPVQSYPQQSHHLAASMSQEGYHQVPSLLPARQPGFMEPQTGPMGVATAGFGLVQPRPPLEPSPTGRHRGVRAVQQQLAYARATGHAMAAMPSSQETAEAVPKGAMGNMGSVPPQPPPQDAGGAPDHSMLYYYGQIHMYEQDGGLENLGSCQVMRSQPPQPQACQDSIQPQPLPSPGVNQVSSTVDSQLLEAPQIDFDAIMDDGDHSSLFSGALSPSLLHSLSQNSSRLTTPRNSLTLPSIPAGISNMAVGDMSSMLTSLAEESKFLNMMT
# Assay: Inhibition of exogenously transfected human Gli2 delta-N-mediated transcriptional activity in mouse C3H10T1/2 cells after 24 hrs by luciferase reporter gene assay
# Type: cell-based
# Conditions: c3h 10t1/2
# Summary of the method: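 C3H10T1/2 reporter assay run as for hGli1, but with an amino-terminal repressor-domain-deleted hGli2 (ΔNhGli2) in place of hGli1, plus GliLuc-BS and pRL-TK via Fugene6. Compound or DMSO was given for 24 h at 37 °C. Read-out was dual luciferase firefly/Renilla in triplicate, with dose-response curve fitting.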
row,Structure (SMILES),IC50
1,C[C@H](C(=O)N(CCc1ccc(O)cc1)CCc1ccc(O)cc1)c1cccc(C(=O)c2ccccc2)c1,20.5 µM
